For experiment [1], the system named is Mus sp. Kind of experiment: In vivo evaluation of % survival rate after peroral administration on 5th day at dose 2.5 mg/kg. Type of experiment: functional. As to conditions: Mus sp., po.
Experiment [2] concerns Mus sp. Nature of the experiment: In vivo evaluation of % survival rate after peroral administration on 7th day at dose 2.5 mg/kg. The class given is functional. As to conditions: Mus sp., po.
A further experiment has as its system Aspergillus niger. Nature of the experiment: In vitro evaluation of minimum inhibitory concentration against Aspergillus niger 18. Type of experiment: functional. As to conditions: Aspergillus niger; read-out: MIC. In outline: (§1)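 Stocks are 800 μg/mL in 50% ethanol. Each plate gets 10 μL of inoculum at 10^5 cfu/mL. Incubation at 25 °C, 48 h for yeasts and 120 h for dermatophytes and molds. Organisms are ATCC strains or clinical isolates.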

Experiment [3] deals with Mus sp. Kind of experiment: In vivo evaluation of % survival rate after peroral administration on 3rd day at dose 2.5 mg/kg. The class given is functional. As to conditions: Mus sp., po.
In experiment [4] the test system is Mus sp. Kind of experiment: In vivo evaluation of % survival rate after peroral administration on 9th day at dose 2.5 mg/kg. Type of experiment: functional. As to conditions: Mus sp., po.
Another experiment has as its system Candida tropicalis. Kind of experiment: In vitro evaluation of minimum inhibitory concentration against Candida tropicalis 2.11. The class given is functional. As to conditions: Candida tropicalis; read-out: MIC. The essentials: as §1
In the next experiment the test system is Trichophyton rubrum. Kind of experiment: In vitro evaluation of minimum inhibitory concentration against Trichophyton rubrum 90. Type of experiment: functional. In outline:
as §1

The test system of the next experiment is Rhodotorula mucilaginosa. Nature of the experiment: In vitro evaluation of minimum inhibitory concentration against Rhodotorula rubra 16. The class given is functional. As to conditions: Rhodotorula mucilaginosa; read-out: MIC. In outline: as §1
Another experiment deals with Nannizzia gypsea. Kind of experiment: In vitro evaluation of minimum inhibitory concentration against Microsporum gypseum 22. As to conditions: Nannizzia gypsea; read-out: MIC. Type of experiment: functional. The essentials:
as §1

For another experiment, the system named is Microsporum canis. Kind of experiment: In vitro evaluation of minimum inhibitory concentration against Microsporum canis 47. The class given is functional. In outline: as §1
The test system of another experiment is Pichia kudriavzevii. Kind of experiment: In vitro evaluation of minimum inhibitory concentration against Candida krusei 70. The class given is functional. As to conditions: Pichia kudriavzevii; read-out: MIC. In outline:
as §1

The test system of a further experiment is Kluyveromyces marxianus. Nature of the experiment: In vitro evaluation of minimum inhibitory concentration against Candida pseudotropicalis 13. The class given is functional. In outline: as §1
Experiment [5] deals with Candida albicans. Nature of the experiment: In vivo evaluation of minimum inhibitory concentration against Candida albicans 406. The class given is functional. In outline:
(§2)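 Broth macrodilution MIC following NCCLS M27-P, in RPMI-1640 buffered with 0.165 M MOPS. Fluconazole was dissolved in water and other drugs in DMSO. C. parapsilosis ATCC 22019 served as the reference strain in every run. MIC was the lowest concentration giving turbidity at or below the 80% inhibition standard.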

For the next experiment, the system named is Aspergillus fumigatus. Nature of the experiment: In vitro evaluation of minimum inhibitory concentration against Aspergillus fumigatus 33. The class given is functional. As to conditions: Aspergillus fumigatus; read-out: MIC. The essentials:
as §1

A further experiment has as its system Nakaseomyces glabratus. Nature of the experiment: In vitro evaluation of minimum inhibitory concentration against Torulopsis glabrata 78. The class given is functional. As to conditions: Nakaseomyces glabratus; read-out: MIC. In outline: as §1
For experiment [6], the system named is Meyerozyma guilliermondii. Kind of experiment: In vitro evaluation of minimum inhibitory concentration against Candida guilliermondii 26. The class given is functional. In outline: as §1
The next experiment has as its system Trichophyton benhamiae. Nature of the experiment: In vitro evaluation of minimum inhibitory concentration against Trichophyton mentagrophytes 23. As to conditions: Trichophyton benhamiae; read-out: MIC. Type of experiment: functional, Arthroderma benhamiae. In outline: as §1
The test system of another experiment is Aspergillus flavus. Nature of the experiment: In vitro evaluation of minimum inhibitory concentration against Aspergillus flavus 19. Type of experiment: functional. As to conditions: Aspergillus flavus; read-out: MIC. In outline: as §1
Another experiment deals with Candida parapsilosis. Nature of the experiment: In vitro evaluation of minimum inhibitory concentration against Candida parapsilosis 61. The class given is functional. In outline: as §1
In experiment [7] the test system is Candida albicans. Kind of experiment: In vivo evaluation of minimum inhibitory concentration against Candida albicans 60. The class given is functional. In outline:
as §2

In experiment [8] the test system is Candida albicans. Nature of the experiment: In vitro evaluation of minimum inhibitory concentration against Candida albicans 76. The class given is functional. In outline: as §1
In experiment [9] the test system is Mus sp. Nature of the experiment: In vivo evaluation of % survival rate after peroral administration on 7th day at dose 1 mg/kg. As to conditions: route oral, 1 mg/kg. Type of experiment: functional.
Experiment [10] deals with Mus sp. Kind of experiment: In vivo evaluation of % survival rate after peroral administration on 9th day at dose 1 mg/kg. The class given is functional. As to conditions: route oral, 1 mg/kg.
Experiment [11] concerns Mus sp. Nature of the experiment: In vivo evaluation of % survival rate after peroral administration on 3rd day at dose 1 mg/kg. Type of experiment: functional. As to conditions: route oral, 1 mg/kg.
The test system of experiment [12] is Mus sp. Nature of the experiment: In vivo evaluation of % survival rate after peroral administration on 5th day at dose 1 mg/kg. The class given is functional. As to conditions: route oral, 1 mg/kg.
[13] abbreviates: Trichophyton rubrum, read-out: MIC.
Where [14] appears, read: Microsporum canis, read-out: MIC.
Setting [15] is: Kluyveromyces marxianus, read-out: MIC.
Setting [16] is: Candida albicans, read-out: MIC.
[17] abbreviates: Meyerozyma guilliermondii, read-out: MIC.
[18] abbreviates: Lodderomyces parapsilosis, read-out: MIC.

Values after ≈ are worked out from the molar mass of the structure shown. Bounds are passed on as bounds.

For orientation: MIC means the least concentration at which growth counts as inhibited. `C[C@H]1N(C(=O)c2ccc(OCC(F)(F)C(F)F)cc2)CC(=O)O[C@@]1(Cn1cncn1)c1ccc(Cl)cc1Cl` (racemic): the survival at 2.5 mg/kg with Mus sp. [1] came out at 90%; in the experiment with Mus sp. [2], 80%; with Mus sp. [3], 90%; in the experiment on Mus sp. [4] it was 60%. Besides, the minimum inhibitory concentration (MIC) in the experiment on Aspergillus niger is over 80 mg/L; in the experiment on Candida tropicalis, 80 mg/L (≈ 139 µM); with Trichophyton rubrum (setting [13]) it was over 80 mg/L; in the experiment with Rhodotorula mucilaginosa, 80 mg/L (≈ 139 µM); with Nannizzia gypsea, 80 mg/L (≈ 139 µM); with Microsporum canis (setting [14]), over 80 mg/L. Further, the MIC is over 80 mg/L in the experiment with Pichia kudriavzevii; 10 mg/L (≈ 17.4 µM) with Kluyveromyces marxianus (setting [15]); 1.25 mg/L (≈ 2.17 µM) in the experiment on Candida albicans [5] (setting [16]); over 80 mg/L with Aspergillus fumigatus; over 80 mg/L in the experiment with Nakaseomyces glabratus; 80 mg/L (≈ 139 µM) in [6] (setting [17]). Moreover, the minimal inhibitory concentration (MIC) was over 80 mg/L with Trichophyton benhamiae; over 80 mg/L in the experiment with Aspergillus flavus; 20 mg/L (≈ 34.8 µM) with Candida parapsilosis (setting [18]); 2.5 mg/L (≈ 4.35 µM) in the experiment with Candida albicans [7] (setting [16]); 20 mg/L (≈ 34.8 µM) with Candida albicans [8] (setting [16]).
With `C[C@H]1N(C(=O)c2ccc(C(F)(F)F)cc2)C[C@H](O)O[C@@]1(Cn1cncn1)c1ccc(F)cc1F` (racemic), the survival at 2.5 mg/kg in the experiment on Mus sp. [1], with Mus sp. [2], in the experiment with Mus sp. [3] and with Mus sp. [4] was 100% each time. The Survival was determined as 55% with Mus sp. [9], 25% in the experiment on Mus sp. [10], 85% with Mus sp. [11] and 85% in the experiment on Mus sp. [12]. Also, the minimal inhibitory concentration (MIC) with Candida tropicalis is over 80 mg/L; against Trichophyton rubrum, over 80 mg/L; in the experiment on Rhodotorula mucilaginosa, over 80 mg/L; against Microsporum canis, 80 mg/L (≈ 166 µM); with Kluyveromyces marxianus, 10 mg/L (≈ 20.7 µM); with Candida albicans [5] it was 2.5 mg/L (≈ 5.18 µM). Further, the MIC in the experiment on Nakaseomyces glabratus is over 80 mg/L; in [6], over 80 mg/L; in the experiment with Candida parapsilosis, 80 mg/L (≈ 166 µM); in the experiment on Candida albicans [7], 10 mg/L (≈ 20.7 µM); in the experiment with Candida albicans [8] it was over 80 mg/L.
As to `C[C@H]1N(C(=O)c2ccc(OCC(F)(F)C(F)F)cc2)CC(=O)O[C@@]1(Cn1cncn1)c1ccc(F)cc1F` (racemic), the survival at 2.5 mg/kg was 100% in the experiment on Mus sp. [1], 90% in the experiment on Mus sp. [2], 100% with Mus sp. [3] and 70% with Mus sp. [4]. In addition, the MIC with Aspergillus niger, in the experiment on Candida tropicalis, in the experiment with Trichophyton rubrum (setting [13]), with Rhodotorula mucilaginosa, with Nannizzia gypsea and in the experiment on Microsporum canis (setting [14]) was over 80 mg/L in each case. The minimum inhibitory concentration (MIC) in the experiment on Pichia kudriavzevii was over 80 mg/L; in the experiment on Kluyveromyces marxianus (setting [15]), 80 mg/L (≈ 147 µM); with Candida albicans [5] (setting [16]), 10 mg/L (≈ 18.4 µM); with Aspergillus fumigatus it was over 80 mg/L; with Nakaseomyces glabratus, over 80 mg/L; in experiment [6] (setting [17]), 80 mg/L (≈ 147 µM). The MIC in the experiment with Trichophyton benhamiae was over 80 mg/L; with Aspergillus flavus, over 80 mg/L; with Candida parapsilosis (setting [18]) it was 80 mg/L (≈ 147 µM); in the experiment on Candida albicans [7] (setting [16]), 10 mg/L (≈ 18.4 µM); in the experiment with Candida albicans [8] (setting [16]), over 80 mg/L.
For `C[C@H]1N(C(=O)c2ccccc2)CCO[C@@]1(Cn1cncn1)c1ccccc1` (racemic), the survival at 2.5 mg/kg in the experiment on Mus sp. [1] was determined as 0%; with Mus sp. [2], 0%; with Mus sp. [3] it was 40%; in the experiment on Mus sp. [4] it was 0%. Also, the MIC with Aspergillus niger, in the experiment with Candida tropicalis, in the experiment with Trichophyton rubrum (setting [13]), in the experiment with Rhodotorula mucilaginosa, in the experiment on Nannizzia gypsea and with Microsporum canis (setting [14]) was over 80 mg/L in each case. Also, the minimum inhibitory concentration (MIC) (with Pichia kudriavzevii; in the experiment on Kluyveromyces marxianus (setting [15]); in the experiment on Candida albicans [5] (setting [16]); in the experiment with Aspergillus fumigatus; with Nakaseomyces glabratus; in experiment [6] (setting [17])) was over 80 mg/L throughout. Besides, the MIC in the experiment with Trichophyton benhamiae, in the experiment on Aspergillus flavus, in the experiment on Candida parapsilosis (setting [18]), in the experiment on Candida albicans [7] (setting [16]) and in the experiment on Candida albicans [8] (setting [16]) was over 80 mg/L in each case.

(Values after ChEMBL document CHEMBL1128448, “Synthesis and antifungal activity of new azole derivatives containing an N-acylmorpholine ring” (1995).)
